# Data: ChEMBL document CHEMBL4052826, “Design and Synthesis of Novel Reactive Oxygen Species Inducers for the Treatment of Pancreatic Ductal Adenocarcinoma” (J Med Chem, 2018)
# Active and inactive are the calls of the source. The calls are words filed in the database; no cut-off is given here.
# Tests used:
# [1] = Cytotoxicity against HPDEC assessed as decrease in cell proliferation after 72 hrs by MTT assay; type: cell-based; conditions: Homo sapiens
# Summary of the method: (§1)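 MTT assay. Cells (3000–8000/well) attached overnight in RPMI1640 with 10% FBS; the GR line was kept with 200 nM gemcitabine. Serial dilutions (30 nM–10 μM for most lines) were applied for 72 h. MTT was added at a final 300 μg/mL for 3 h at 37°C, formazan was dissolved in DMSO and A570 read. Inhibition = (1 − OD treated/OD control) × 100. IC50 given as mean ± SD, three independent experiments.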
# [2] = Selectivity index, ratio of IC50 for HPDEC to IC50 for human MIAPaCa2 cells
# Summary of the method: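 The measurement is MTT cytotoxicity (72 h) in HPV16-E6E7-immortalized HPDE cells and in MIA PaCa-2 cells, both grown in RPMI1640 with 10% FBS. Cells were seeded at 3000–8000/well and attached overnight, then treated with serial dilutions (30 nM–10 μM for most lines). MTT (300 μg/mL final) was added for 3 h at 37°C, formazan was dissolved in DMSO and A570 was read. IC50s are mean ± SD of three experiments; the index is their ratio.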
# MIA PaCa-2 [3] = assay: Cytotoxicity against human MIAPaCa2 cells assessed as decrease in cell proliferation after 72 hrs in presence of NAC by MTT assay; type: functional, cell-based
# Summary of the method: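 MIA PaCa-2 cells were treated for 72 h with compound in the presence of 5 mM NAC. Viability was read by MTT (final 300 μg/mL, 3 h, A570). Mean ± SD of three independent experiments.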
# MIA PaCa-2 [4] = assay: Induction of reactive oxygen species generation in human MIAPaCa2 cells assessed as upregulation of NQO1 gene expression after 4 hrs by Bru-seq analysis; type: functional, cell-based
# MIA PaCa-2 [5] = assay: Induction of unfolded protein response in human MIAPaCa2 cells assessed as upregulation of GRP78 expression at 2 uM by Western blot analysis; type: functional, cell-based; conditions: TDE = time-dependent effect
# Summary of the method: (§2)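 Immunoblotting. Cells (4×10^5) in 60 mm dishes were treated, lysed 30 min at 4°C and quantified by BCA. 40 μg protein was run on SDS-PAGE and transferred to PVDF. Primary antibodies (1:1000) incubated overnight at 4°C, then Dylight 800 secondary, with fluorescent scanning. Bands were normalized to GAPDH or actin loading controls. Mean ± SD, three independent experiments, Student's t-test.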
# BXPC-3 [6] = assay: Induction of unfolded protein response in human BxPC3 cells assessed as upregulation of GRP78 expression at 2 uM by Western blot analysis; type: functional, cell-based; conditions: TDE = time-dependent effect; summary of the method: as §2
# MIA PaCa-2 [7] = assay: Induction of reactive oxygen species generation in human MIAPaCa2 cells assessed as upregulation of NQO1 expression at 2 uM after 4 to 24 hrs by Western blot analysis; type: functional, cell-based; summary of the method: as §2
# BXPC-3 [8] = assay: Induction of reactive oxygen species generation in human BxPC3 cells assessed as upregulation of NQO1 expression at 2 uM after 4 to 24 hrs by Western blot analysis; type: functional, cell-based; summary of the method: as §2
# MIA PaCa-2 [9] = assay: Downregulation of Sp4 gene expression in human MIAPaCa2 cells at IC50 to 5 times IC50 after 4 hrs by Bru-seq analysis; type: functional, cell-based
# MIA PaCa-2 [10] = assay: Inhibition of mtDNA transcription from HSP2 promoter in human MIAPaCa2 cells at 5 times IC50 after 4 hrs by Bru-seq analysis; type: functional, cell-based
# Summary of the method: (§3)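 Nascent RNA sequencing (Bru-seq): 4×10^6 MIA PaCa-2 cells seeded in 10 cm dishes, treated next day for 4 h with drug or DMSO. Bromouridine (2 mM final) added for the last 30 min. Total RNA taken in TRIZOL; labeled RNA immunocaptured, converted to cDNA libraries and deep sequenced. Signal compared with DMSO-treated cells.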
# MIA PaCa-2 [11] = assay: Downregulation of COX-3 expression in human MIAPaCa2 cells at 2 uM after 4 to 24 hrs by Western blot method; type: functional, cell-based; summary of the method: as §2
# MIA PaCa-2 [12] = assay: Inhibition of mtDNA transcription from HSP1 promoter in human MIAPaCa2 cells at 5 times IC50 after 4 hrs by Bru-seq analysis; type: functional, cell-based; summary of the method: as §3
# Mus musculus [13] = assay: Toxicity in NOD/SCID mouse xenografted with human MIAPaCa2 cells assessed as microscopic changes in liver at 5 mg/kg, ip administered 5 times a week until day 44 by hematoxylin and eosin staining-based inverted microscopic method; type: organism-based; conditions: in vivo
# Summary of the method: (§4)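 Necropsy after the 44-day ip course in MIA PaCa-2 xenograft-bearing NOD/SCID mice: heart, kidney, liver, lung, spleen and pancreas fixed in 10% neutral buffered formalin, paraffin-embedded, sectioned and stained with hematoxylin and eosin. Sections examined by inverted microscope at 20X, compared with vehicle-treated animals.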
# Mus musculus [14] = assay: Toxicity in NOD/SCID mouse xenografted with human MIAPaCa2 cells assessed as microscopic changes in lung at 5 mg/kg, ip administered 5 times a week until day 44 by hematoxylin and eosin staining-based inverted microscopic method; type: organism-based; conditions: in vivo; summary of the method: as §4
# MIA PaCa-2 [15] = assay: Antitumor activity against human MIAPaCa2 cells xenografted in NOD/SCID mouse assessed as delay of tumor growth at 5 mg/kg, ip administered 5 times a week until day 44 followed by dose escalation up to 20 mg/kg until day 67; type: functional, organism-based
# Summary of the method: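 Subcutaneous MIA PaCa-2 flank xenografts in NOD/SCID mice, randomized at 65 mm3. Dosing was 5 mg/kg ip in 5% DMSO/60% propylene glycol/35% saline, five days on and two off, to day 44. Two mice per group then continued with the dose gradually raised to 20 mg/kg until day 67. Tumor volume was taken by caliper and body weight monitored.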
# Mus musculus [16] = assay: Induction of reactive oxygen species generation in tumor of NOD/SCID mouse xenografted with MIAPaCa2 cells assessed as upregulation of HO-1 expression at 5 mg/kg, ip administered 5 times a week until day 44 by Western blot method; type: functional, organism-based
# Mus musculus [17] = assay: Induction of unfolded protein response in tumor of NOD/SCID mouse xenografted with MIAPaCa2 cells assessed as upregulation of CHOP expression at 5 mg/kg, ip administered 5 times a week until day 44 by Western blot method; type: functional, organism-based
# Summary of the method: (§5)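 Dosed ip in 5% DMSO/60% propylene glycol/35% saline, five days on/two off, until day 44, versus vehicle. Tumor lysates immunoblotted with primary antibodies, Dylight 800 secondary, fluorescent scan.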
# Mus musculus [18] = assay: Induction of unfolded protein response in tumor of NOD/SCID mouse xenografted with MIAPaCa2 cells assessed as upregulation of GRP78 expression at 5 mg/kg, ip administered 5 times a week until day 44 by Western blot method; type: functional, organism-based; summary of the method: as §5
# MIA PaCa-2 [19] = assay: Antiproliferative activity against human MIAPaCa2 cells xenografted in NOD/SCID mouse at 5 mg/kg, ip administered 5 times a week until day 44 by ki67 staining-based assay; type: functional, organism-based
# BXPC-3 [20] = assay: Cytotoxicity against human BxPC3 cells assessed as decrease in cell proliferation after 72 hrs by MTT assay; type: functional, cell-based; conditions: BXPC-3, 72 h; summary of the method: as §1
smiles,measurement,setting,value
O=C1C(Nc2ccc(-c3ccccc3)cc2)=CC(=O)c2ncncc21,IC50,[1],2700 nM
same,Ratio IC50,[2],3
same,Activity,MIA PaCa-2 [3],inactive
same,Activity,MIA PaCa-2 [4],Dose-dependent effect
same,Activity,MIA PaCa-2 [5],Tde
same,Activity,BXPC-3 [6],Tde
same,Activity,MIA PaCa-2 [7],inactive
same,Activity,BXPC-3 [8],inactive
same,Activity,MIA PaCa-2 [9],inactive
same,inhibition,MIA PaCa-2 [10],Active
same,Activity,MIA PaCa-2 [11],Active
same,inhibition,MIA PaCa-2 [12],inactive
same,Activity,Mus musculus [13],Non-Toxic
same,Activity,Mus musculus [14],Non-Toxic
same,Activity,MIA PaCa-2 [15],Active
same,Activity,Mus musculus [16],Active
same,Activity,Mus musculus [17],Active
same,Activity,Mus musculus [18],Active
same,Activity,MIA PaCa-2 [19],Active
same,IC50,BXPC-3 [20],500 nM
